In PubChem BioAssay AID1296 (Columbia University Molecular Screening Center, 2008) one finds activation and normalized cell count data, which are given here for 44 compounds.

The whole screen tested about 130,000 compounds, of which about 1,000 (0.77%) were called active. Not shown: some 1% with an inconclusive outcome.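 How the source made its calls: active means activation at 2 µM above a set limit, confirmed on inspection of the cell images; inconclusive means above the set limit but not confirmed on image inspection; inactive means the rest.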 Shown is part of a subset that was picked to be rich in actives.

The test in a line: activators of insulin promoter-driven GFP, primary screen, imaging, TRM-6 cells, eGFP reporter, cell count (AID 1296).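 On activation: share of cells whose green reporter signal exceeds an intensity cutoff.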 Conditions: at 2 µM; activation: stronger effect = higher value, plate-scaled: unstimulated 0, stimulated control 100; normalized cell count: measured here: cell count (toxicity). The method in brief:
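System: human fetal islet-derived TRM-6 cells with tamoxifen-inducible insulin promoter–eGFP reporter; input: seeding density of 1,000 cells per well; buffer or medium: Low-glucose (5.5 mM) medium with tamoxifen; incubation: compound exposure 48 h, 37 °C; measured by: high-content imaging of fixed cells with Hoechst nuclear stain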
For `COc1cc(/C=N/NC(=O)c2cc(C)n(-c3ccc(F)cc3)c2C)cc(OC)c1O`, the activation was 129% (inactive) and the normalized cell count came out at 121%.
`O=C(Nc1ccccc1)N1CCN(Cc2ccccc2)CC1`: the activation was 4.22% (inactive) and the normalized cell count was found to be 57.8%.
Turning to `CS(=O)(=O)N(Cc1ccccc1)c1ccc(C(=O)NN=C2CCCCCC2)cc1`, the activation is -6.9% (inactive) and the normalized cell count was 150%.
Turning to `Cc1nn(-c2ccccn2)c2c1C(c1ccncc1)C1=C(CC(C)(C)CC1=O)N2` (stereo not drawn), the activation was -6.9% (inactive) and the normalized cell count was found to be 120%.
For `CC(=O)c1cc(-c2ccccc2)n(CCC(=O)NC2CCCCCC2)c1C`, the activation was 5.71% (inactive) and the normalized cell count was found to be 127%.
Taken in the same sequence, the figures for `COc1cccc(OC)c1C(=O)Nc1ccc(Cc2ccncc2)cc1` were 6.67% (inactive) and 107%.
For `CCS(=O)(=O)c1ccc2oc(SCC(=O)N3c4ccccc4CC3C)nc2c1` (stereo not drawn), the activation is 457% (active) and the normalized cell count stood at 101%.
For `O=C(NNc1ncnc2c1cnn2-c1ccccc1)c1ccco1`, the activation is 500% (active) and the normalized cell count was 142%.
With `Clc1ccc(-c2nnc(-c3ccccc3)nc2N2CCSCC2)cc1`, the activation is -5.41% (inactive) and the normalized cell count stood at 97.6%.
Consider `Nc1ccc(-n2nncc2-c2ccco2)cc1`, for which the activation was 406% (active) and the normalized cell count is 53.5%.
For the compound `O=C(c1ccccc1)c1ccc2nc(N3CCCCC3)c3nncn3c2c1`, the activation was 320% (active) and the normalized cell count is 70%.
Consider `CCOC(=O)NN1C(=O)c2ccccc2NC1c1ccccc1O` (stereo not drawn), for which the activation was 2.78% (inactive) and the normalized cell count turned out to be 107%.
With `Cc1cccc(NC(=O)COc2ccccc2C)n1`, the activation was 406% (active) and the normalized cell count was determined as 56.6%.
Taken in the same sequence, the figures for `O=S(=O)(c1cccs1)N1CCc2ccccc2C1` were -90.9% (inactive) and 90.9%.
For `CCOC(=O)CNC(=O)CSc1ccc2nnc(-c3cccnc3)n2n1`, in that order: 0% (inactive) and 132%.
For the compound `O=C(NC1CC1)c1cccc(Br)c1`, the activation was -3.12% (inactive) and the normalized cell count worked out at 91.1%.
Taken in the same sequence, the figures for `COc1cc(OC)cc(-c2nc3ccccc3c(=O)n2NC(=O)c2cccnc2Cl)c1` were -5.56% (inactive) and 107%.
On to `OC1CSc2nc3ccccc3n2C1` (stereo not drawn), for which the activation is 0% (inactive) and the normalized cell count was determined as 81.8%.
As to `Cc1ccc(C(=O)N/C(=C\c2cccs2)C(=O)NCCc2ccccn2)cc1C`, the activation is 392% (active) and the normalized cell count was found to be 87.4%.
For the compound `O=C(Nc1ccccc1C(=O)NCCCn1ccnc1)c1ccc(Cl)cc1Cl`, the activation was 289% (inactive) and the normalized cell count was 61.3%.
Regarding `CC1=NNC(=O)C1CCC(=O)N/N=C\c1ccc(Cl)c(Cl)c1` (stereo not drawn), the activation was 0% (inactive) and the normalized cell count was found to be 124%.
`CCS(=O)(=O)Nc1cc(C(=O)OC)ccc1C(=O)OC`: the activation is -6.67% (inactive) and the normalized cell count was 104%.
In the case of `O=C(CN1C(=O)CCC1=O)Nc1ccc(S(=O)(=O)N2CCOCC2)cc1`, the activation was -10% (inactive) and the normalized cell count is 72.6%.
For `COc1ccc(-c2nc(-c3ccccc3)no2)c(OC)c1`, in that order: 0% (inactive) and 103%.
Turning to `Cc1ccc(C(=O)CSc2nc3ccccc3c(=O)n2N)o1`, the activation is -5.26% (inactive) and the normalized cell count turned out to be 137%.
For `CCCCc1nc(NCc2ccccc2)c(C#N)c2c1CCCC2`, the activation was -3.7% (inactive) and the normalized cell count was 115%.
Regarding `COc1cc(/C=C2/C(=O)ON=C2C)ccc1OCc1cccc(F)c1`, the activation was 0% (inactive) and the normalized cell count is 98.9%.
In the case of `CC(C)(C)N1CC(c2nc3ccccc3n2Cc2ccc(F)cc2)CC1=O` (stereo not drawn), the activation is 80% (active) and the normalized cell count turned out to be 127%.
Taken in the same sequence, the figures for `Cc1ccc(-n2ncc3c(Nc4cccc(C(=O)O)c4)ncnc32)cc1` were 6.67% (inactive) and 45%.
For `Cc1[nH]c2ccccc2c1SCC(=O)Nc1nccs1`, in that order: 5.56% (inactive) and 140%.
For `Cc1nc2ccccc2cc1C(=O)N/N=C/c1ccc([N+](=O)[O-])cc1`, in that order: -75% (inactive) and 81%.
As to `CN(C)c1nnnn1-c1ccc(Cl)cc1`, the activation is 0% (inactive) and the normalized cell count came out at 128%.
Turning to `CN(C)c1ccc(/C=C2\NC(=S)N(Cc3ccccc3)C2=O)cc1`, the activation was 170% [may fluoresce] (active) and the normalized cell count was 95.4%.
For `Cc1ccc(S(=O)(=O)N(CC(=O)N2CCc3ccccc3C2)c2cccc(Cl)c2)cc1`, in that order: 5% (inactive) and 94.9%.
Take `O=C(CSc1nn(-c2ccc(F)cc2)c(=S)s1)NC1CCS(=O)(=O)C1` (stereo not drawn): the activation was 5.88% (inactive) and the normalized cell count was determined as 104%.
Consider `CCOc1ccc(NC(=S)NC(=O)/C=C/c2ccc(OC)cc2)c([N+](=O)[O-])c1`, for which the activation is 8.82% (inactive) and the normalized cell count stood at 139%.
On to `N#C/C(=C/c1ccc(N2CCOCC2)o1)C(=O)N1CCOCC1`, for which the activation was 7.69% (inactive) and the normalized cell count amounted to 59.4%.
Take `C/C(=N\NC(=O)c1ccc(NS(=O)(=O)c2cccs2)cc1)c1ccc2ccccc2c1`: the activation is 157% (inactive) and the normalized cell count was found to be 72.7%.
Consider `CCN1/C(=C/c2ccc3ccc(C)cc3[n+]2CC)Sc2ccccc21`, for which the activation was 567% (active) and the normalized cell count worked out at 10.5%.
For `Cc1nn(-c2ccccc2)c(C)c1NC(=O)COc1ccc(Cl)cc1Cl`, in that order: 3.7% (inactive) and 120%.
For `O=C(c1ccc(Cl)c([N+](=O)[O-])c1)N1CCN(c2ccccc2)CC1`, the activation was 4.35% (inactive) and the normalized cell count amounted to 49.2%.
As to `COc1ccc(C(=O)NC(=S)NNC(=O)CCc2ccccc2)cc1`, the activation is -3.57% (inactive) and the normalized cell count came out at 91.6%.
In the case of `O=C(NCN1CCN(CCO)CC1)c1cnccn1`, the activation was 6.67% (inactive) and the normalized cell count was 83.1%.
For `Cc1noc(C)c1CCC(=O)O`, the activation is 5.56% (inactive) and the normalized cell count amounted to 134%.
